Source: the RNAGym collection of RNA variant scans (doi:10.1126/science.aae0568)
Fewer inactive variants are shown than the library holds.

B1: tRNA (parent)
chain: GUUCCGUUGGCGUAAUGGUAACGCGUCUCCCUCCUAAGGAGAAGACUGCGGGUUCGAGUCCCGUACGGAACG

Variants of: B1
Experiment: yeast fitness relative to wild type (ratio to wild type); higher = fitter; tRNA-Arg(CCU), competitive growth, 37 C, YPD
Procedure, shortened: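 A pool of Saccharomyces cerevisiae strains, each with a tRNA-Arg(CCU) gene variant at the native genomic locus, was competed in YPD at 37°C for 24 hours across six parallel replicates. The variants had been chemically synthesised at a 3% per-site mutation rate over 69 sites, and gene amplicons before and after competition were read by 100-nucleotide paired-end sequencing. Darwinian fitness relative to wild type rested on changes in genotype frequencies. Genotypes required ≥ 100 starting reads, and estimates < 0.5 were set to 0.5.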

Going from G10C C24U C34U A36U C46A to A15G A43U C60G, the yeast fitness falls from 0.505 to no more than 0.5.

Going from A36U C49U C62G to A36G G48A, the yeast fitness rises from no more than 0.5 to 0.991.

Compared with U16A U35C, U19A G48A G68C is lower in yeast fitness: 0.91 for the first, 0.626 for the second.

Going from C11U U19A C29G to C5G G17A A20C C49G G63A, the yeast fitness falls from 0.704 to no more than 0.5.

A14U G23C C55G and U2G C22A G25C C33U A69C cannot be ordered by yeast fitness: no more than 0.5 for the first, no more than 0.5 for the second.

Compared with U3C U19A U28A C60G, G10A U54G C61U is higher in yeast fitness: no more than 0.5 for the first, 0.55 for the second.

Going from U2A A21G C33U G51C to C55U C61U, the yeast fitness rises from no more than 0.5 to 0.75.

Going from G9C C22A C34A A70G to G12A A21C A70U, the yeast fitness rises from no more than 0.5 to 0.563.

C4U A15C A65U A69U and U2C U8G C31G A42C C49U G56A C61G cannot be ordered by yeast fitness: no more than 0.5 for the first, no more than 0.5 for the second.

G38C A40U U54C and G44C C60U A70G cannot be ordered by yeast fitness: no more than 0.5 for the first, no more than 0.5 for the second.

Compared with C5G A14C G23C G38A G58C A70G, G9C C29A is higher in yeast fitness: 0.545 for the first, 0.601 for the second.

First: C11G C29U C34U G68C
Second: C55G G56A
The yeast fitness of the first is lower: no more than 0.5 for the first, 0.628 for the second.

U26A C34U C49G and C5A C11G A21U C62U cannot be ordered by yeast fitness: no more than 0.5 for the first, no more than 0.5 for the second.

U7A C27U A57U A65C and U3C A14U U28G cannot be ordered by yeast fitness: no more than 0.5 for the first, no more than 0.5 for the second.

Going from U32C C33U to G9C C62G, the yeast fitness falls from 0.659 to 0.608.

First: G23A G51A C61A C66A
Second: U3A U19C
The yeast fitness of the first is lower: 0.545 for the first, 0.875 for the second.

C31G A45U C49G A70U and C24G C34U A45C cannot be ordered by yeast fitness: no more than 0.5 for the first, no more than 0.5 for the second.

First: A40U A45G
Second: U2C G51U U54A A70U
The yeast fitness of the first is higher: 0.816 for the first, no more than 0.5 for the second.

A21G C22A G63C G67A and A20G C22U G50C G63C G67C cannot be ordered by yeast fitness: no more than 0.5 for the first, no more than 0.5 for the second.

Compared with C24G A65C, U16A G18C U26A U47C A65C is lower in yeast fitness: 0.648 for the first, no more than 0.5 for the second.

U8C U13G C22U C49U A65U and U2A C34G U64C cannot be ordered by yeast fitness: no more than 0.5 for the first, no more than 0.5 for the second.

Compared with G10A G18C C33G C66G, A20G C31U C46G is higher in yeast fitness: no more than 0.5 for the first, 0.649 for the second.

Compared with C22G G52A, G6C U7A U64G is lower in yeast fitness: 0.772 for the first, no more than 0.5 for the second.

Going from C4G A15G U26G to A37G G38C G52A C61U, the yeast fitness rises from no more than 0.5 to 0.653.

G10C C55U U59A and A15U C60G G67A cannot be ordered by yeast fitness: no more than 0.5 for the first, no more than 0.5 for the second.

Compared with A21U A37U A40U G50C, C5A A69U A70C is higher in yeast fitness: no more than 0.5 for the first, 0.768 for the second.

Going from A42U A43G G48C U53A A70C to A20U C29A C30A U53G C62G, the yeast fitness falls from 0.525 to no more than 0.5.

First: U3C C66U
Second: C5G G48C C49U U54G A65G C66A
The yeast fitness of the first is higher: 0.904 for the first, no more than 0.5 for the second.

Going from U47C C60U to U32C C60G A65C, the yeast fitness falls from 0.722 to 0.501.

Going from U35A G51C U54C A57U to C22G C29A, the yeast fitness rises from no more than 0.5 to 0.662.

Going from C27G C30G C31U A42G U54C to A14G A21C, the yeast fitness rises from no more than 0.5 to 0.866.

C4G U19C C29A C33G A45C and U16C A42G G67A cannot be ordered by yeast fitness: no more than 0.5 for the first, no more than 0.5 for the second.

C24U G41A C62A A69U and C5G A42G C49G A70U cannot be ordered by yeast fitness: no more than 0.5 for the first, no more than 0.5 for the second.

U35A A43G U64C and C4G C34G U59A cannot be ordered by yeast fitness: no more than 0.5 for the first, no more than 0.5 for the second.

A14G U19C C60G and C5A A14G C29G C55U A70U cannot be ordered by yeast fitness: no more than 0.5 for the first, no more than 0.5 for the second.

First: G44C C49U U64G G67A
Second: A43C C66U
The yeast fitness of the first is lower: 0.512 for the first, 0.948 for the second.

Going from C4G C49U C62U to A14G A15G C33G C34U A43C C49G C61G C66U A69U, the yeast fitness falls from 0.653 to no more than 0.5.

Compared with C5U A57U, C11G G12C is higher in yeast fitness: 0.663 for the first, 0.7 for the second.

G9A U16C A21G A42G and A37U G63C A69C cannot be ordered by yeast fitness: no more than 0.5 for the first, no more than 0.5 for the second.

G39C C49G G50C and U7G C11U G12C C33U G58C cannot be ordered by yeast fitness: no more than 0.5 for the first, no more than 0.5 for the second.

G25C C31G C34G G41A C61U A69U and C22G G23C C27A U28C C60A cannot be ordered by yeast fitness: no more than 0.5 for the first, no more than 0.5 for the second.

Going from A14U G25A U35A G39U A65G to C5U C24U, the yeast fitness rises from no more than 0.5 to 0.99.
